# Assay results collected from several papers.
# Compare with care: the assays were run in different laboratories.
# Target: Serine/threonine-protein kinase Chk1 (CHEK1, Homo sapiens, UniProt O14757)
# Mode: inhibitor
SMILES,read-out,technique,cells,tested at,inhibition
CCCS(=O)(=O)Nc1ccc(F)c(C(=O)c2c[nH]c3ncc(-c4ccc(Cl)cc4)cc23)c1F,enzyme activity,,,1 µM,< 10%
CCCOc1ccc(/C=C2\SC(=O)NC2=O)cc1,enzyme activity,mobility shift,,5 µM,-20%
Cc1ccc(Nc2nccc(N(C)c3ccc4c(C)n(C)nc4c3)n2)cc1S(N)(=O)=O,enzyme activity,,,0.3 µM,2%
CCN1CCN(Cc2ccc(NC(=O)c3ccc(C)c(/C=C/c4cnc5[nH]ccc5c4OC)c3)cc2C(F)(F)F)CC1,target engagement in cells,chemoproteomics,A-375,0.5 µM,-126%
CNC(=O)c1cc(Oc2ccc(NC(=O)Nc3ccc(Cl)c(C(F)(F)F)c3)cc2)ccn1,enzyme activity,,,0.3 µM,-5%
C=CC(=O)Nc1cc(Nc2nccc(Nc3cc(Cl)c(F)cc3C(C)(C)O)n2)c(OC)cc1N1CC[C@@H](N(C)C)C1,enzyme activity,,,1 µM,9%
CNCc1ccc(-c2cc(-c3nc(-c4ccc(S(=O)(=O)C(C)C)cc4)cnc3N)on2)cc1,enzyme activity,,,2 µM,52%
O=C(CSc1nc2nccnc2c(=O)n1CCc1ccccc1)Nc1nccs1,enzyme activity,,,10 µM,-11%
c1ccc(CNc2nc(N3CCOc4ccccc43)nc3c2CCCC3)cc1,target engagement in cells,chemoproteomics,,20 mM,-3.2%
CN(C)C1CCN(CC#Cc2nn(C3CCCC3)c3nc(NCc4ccccc4)ncc23)C1 (stereo not drawn),enzyme activity,FRET,,10 µM,15%
CCN1CCN(Cc2ccc(NC(=O)c3ccc(C)c(Oc4ccnc5[nH]ccc45)c3)cc2C(F)(F)F)CC1,target engagement in cells,chemoproteomics,A-375,0.5 µM,-141%
COc1cc2ncnc(Nc3ccc(Oc4ccccc4)c(C)c3C)c2cc1OC,enzyme activity,,,1 µM,1%
